Experimental data: paper PMC5693607 (Cell chemical biology, 2017)

Key:
HDAC3 [1] = biological target: T1, HDAC3 (Homo sapiens, UniProt O15379); format: cell-based; details: MDA-MB-231 cells, inhibitor 2–12 hours; for photomate labeling (engagement) of HDAC3 after inhibitor treatment: then photomate 10 µM
Method in brief: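 MDA-MB-231 cells were grown 2 days in complete medium, then treated with inhibitor. They were then either lysed directly for Western blot or photolabeled: 10 µM probe for 40 min at 37 °C, ± SAHA 200 µM competitor, then 366 nm irradiation at 4 °C. Lysate (35.2 µg) was clicked to an 800 nm IRDye azide and separated on gel. HDAC3 was co-stained by antibody and imaged at 700/800 nm.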

HDAC3 [2] = biological target: T1, HDAC3; test: Treatment followed by in situ photolabeling and Western blot, MCF-7 cells; format: cell-based
Method in brief: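 MCF-7 cells received TNF-α or vehicle, then photomate 10 µM (± SAHA 200 µM) for 40 min at 37 °C. They were irradiated at 366 nm (35 J/cm2) at 4 °C. Lysate (35.2 µg) was clicked to azide 800CW IRDye (90 min rt), gel-separated and fluorescence-imaged. HDAC3 and phospho-HDAC3 were detected by Western blot with IRDye secondaries.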
Target sequence in this assay (O15379 whole entry): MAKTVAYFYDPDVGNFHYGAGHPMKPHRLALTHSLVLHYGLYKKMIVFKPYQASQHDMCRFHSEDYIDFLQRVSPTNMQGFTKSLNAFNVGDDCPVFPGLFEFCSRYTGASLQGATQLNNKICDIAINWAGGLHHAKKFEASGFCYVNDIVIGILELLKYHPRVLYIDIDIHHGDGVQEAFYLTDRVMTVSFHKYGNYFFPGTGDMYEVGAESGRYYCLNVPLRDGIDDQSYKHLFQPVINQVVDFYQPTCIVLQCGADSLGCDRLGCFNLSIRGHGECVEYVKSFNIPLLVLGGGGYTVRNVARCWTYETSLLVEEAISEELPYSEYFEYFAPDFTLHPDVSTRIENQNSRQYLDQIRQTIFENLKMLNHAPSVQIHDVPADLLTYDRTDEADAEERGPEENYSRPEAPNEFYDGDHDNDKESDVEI
Target sequence in this assay (O75376 whole entry partner): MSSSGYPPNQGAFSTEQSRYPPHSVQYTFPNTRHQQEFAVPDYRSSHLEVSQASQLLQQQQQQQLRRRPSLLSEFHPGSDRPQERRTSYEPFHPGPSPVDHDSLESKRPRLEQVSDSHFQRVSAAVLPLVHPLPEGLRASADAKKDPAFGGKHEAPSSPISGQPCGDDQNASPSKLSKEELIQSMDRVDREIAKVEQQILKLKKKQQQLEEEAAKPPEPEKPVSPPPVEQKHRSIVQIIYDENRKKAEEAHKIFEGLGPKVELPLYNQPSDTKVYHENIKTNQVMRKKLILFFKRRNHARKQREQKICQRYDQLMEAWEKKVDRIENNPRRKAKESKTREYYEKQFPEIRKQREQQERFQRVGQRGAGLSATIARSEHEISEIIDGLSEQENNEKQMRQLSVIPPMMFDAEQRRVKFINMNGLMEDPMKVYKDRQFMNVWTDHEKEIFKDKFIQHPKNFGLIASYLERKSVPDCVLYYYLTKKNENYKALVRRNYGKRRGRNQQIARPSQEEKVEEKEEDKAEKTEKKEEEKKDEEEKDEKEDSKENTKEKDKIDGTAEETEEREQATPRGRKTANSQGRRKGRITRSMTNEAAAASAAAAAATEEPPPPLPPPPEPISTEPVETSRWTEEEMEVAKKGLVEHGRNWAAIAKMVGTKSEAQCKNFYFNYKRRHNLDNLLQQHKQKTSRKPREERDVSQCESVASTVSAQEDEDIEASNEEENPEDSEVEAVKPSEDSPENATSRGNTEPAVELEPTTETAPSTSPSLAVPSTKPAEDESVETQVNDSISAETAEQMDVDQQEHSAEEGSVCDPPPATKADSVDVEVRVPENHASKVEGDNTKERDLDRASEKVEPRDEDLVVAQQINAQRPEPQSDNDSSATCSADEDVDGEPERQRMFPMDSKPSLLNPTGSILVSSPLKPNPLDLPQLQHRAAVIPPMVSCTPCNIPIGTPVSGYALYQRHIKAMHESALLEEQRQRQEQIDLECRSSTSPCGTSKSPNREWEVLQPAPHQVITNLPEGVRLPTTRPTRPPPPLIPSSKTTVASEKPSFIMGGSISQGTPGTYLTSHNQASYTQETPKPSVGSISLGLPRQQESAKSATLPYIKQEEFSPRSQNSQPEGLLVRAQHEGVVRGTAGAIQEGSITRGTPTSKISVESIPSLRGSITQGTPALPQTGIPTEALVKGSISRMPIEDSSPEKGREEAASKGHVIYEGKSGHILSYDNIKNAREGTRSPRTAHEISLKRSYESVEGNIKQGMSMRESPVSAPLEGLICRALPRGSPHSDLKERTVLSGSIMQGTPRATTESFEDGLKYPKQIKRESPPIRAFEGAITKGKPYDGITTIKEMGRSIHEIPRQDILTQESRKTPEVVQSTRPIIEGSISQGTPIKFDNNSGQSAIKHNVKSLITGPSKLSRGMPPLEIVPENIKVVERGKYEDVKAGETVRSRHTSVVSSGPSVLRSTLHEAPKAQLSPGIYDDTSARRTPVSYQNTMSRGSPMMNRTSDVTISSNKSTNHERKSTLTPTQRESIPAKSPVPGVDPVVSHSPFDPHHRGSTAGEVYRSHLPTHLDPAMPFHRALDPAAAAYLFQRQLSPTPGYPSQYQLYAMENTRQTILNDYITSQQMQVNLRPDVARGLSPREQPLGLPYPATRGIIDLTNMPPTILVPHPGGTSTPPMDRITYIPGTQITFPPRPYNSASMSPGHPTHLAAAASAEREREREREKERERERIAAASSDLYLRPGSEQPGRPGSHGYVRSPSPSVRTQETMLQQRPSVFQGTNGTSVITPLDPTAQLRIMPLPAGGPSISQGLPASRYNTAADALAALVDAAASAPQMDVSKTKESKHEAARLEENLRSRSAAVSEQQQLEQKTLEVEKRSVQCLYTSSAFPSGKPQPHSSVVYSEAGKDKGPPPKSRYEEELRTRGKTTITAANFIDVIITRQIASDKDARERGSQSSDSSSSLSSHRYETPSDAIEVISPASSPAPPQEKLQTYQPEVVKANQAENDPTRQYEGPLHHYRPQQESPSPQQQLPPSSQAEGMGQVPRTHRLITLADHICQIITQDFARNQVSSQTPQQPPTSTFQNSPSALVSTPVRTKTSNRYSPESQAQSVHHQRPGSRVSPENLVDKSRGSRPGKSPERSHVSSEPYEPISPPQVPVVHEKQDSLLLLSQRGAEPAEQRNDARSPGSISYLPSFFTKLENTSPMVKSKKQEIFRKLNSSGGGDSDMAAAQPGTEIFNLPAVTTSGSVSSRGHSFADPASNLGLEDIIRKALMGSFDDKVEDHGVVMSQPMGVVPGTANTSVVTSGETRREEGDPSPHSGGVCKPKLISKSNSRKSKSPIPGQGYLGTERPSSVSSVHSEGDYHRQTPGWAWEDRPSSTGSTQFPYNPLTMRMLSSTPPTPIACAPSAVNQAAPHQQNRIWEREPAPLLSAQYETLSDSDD
Target sequence in this assay (O60907 whole entry partner): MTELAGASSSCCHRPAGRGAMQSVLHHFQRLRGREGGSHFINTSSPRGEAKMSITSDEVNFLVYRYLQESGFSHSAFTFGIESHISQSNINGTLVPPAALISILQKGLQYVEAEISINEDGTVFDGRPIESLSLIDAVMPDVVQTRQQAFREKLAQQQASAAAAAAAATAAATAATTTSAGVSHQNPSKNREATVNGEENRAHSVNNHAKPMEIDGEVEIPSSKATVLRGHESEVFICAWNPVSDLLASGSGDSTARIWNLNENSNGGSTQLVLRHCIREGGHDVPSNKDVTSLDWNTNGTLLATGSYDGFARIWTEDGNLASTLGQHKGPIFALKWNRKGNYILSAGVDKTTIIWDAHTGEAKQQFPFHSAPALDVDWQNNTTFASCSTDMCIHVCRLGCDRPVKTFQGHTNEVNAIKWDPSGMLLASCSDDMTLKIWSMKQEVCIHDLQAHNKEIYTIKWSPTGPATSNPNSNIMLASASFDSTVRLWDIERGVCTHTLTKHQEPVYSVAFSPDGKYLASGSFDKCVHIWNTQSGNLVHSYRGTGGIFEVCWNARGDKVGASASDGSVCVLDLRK
Target sequence in this assay (Q13227 whole entry partner): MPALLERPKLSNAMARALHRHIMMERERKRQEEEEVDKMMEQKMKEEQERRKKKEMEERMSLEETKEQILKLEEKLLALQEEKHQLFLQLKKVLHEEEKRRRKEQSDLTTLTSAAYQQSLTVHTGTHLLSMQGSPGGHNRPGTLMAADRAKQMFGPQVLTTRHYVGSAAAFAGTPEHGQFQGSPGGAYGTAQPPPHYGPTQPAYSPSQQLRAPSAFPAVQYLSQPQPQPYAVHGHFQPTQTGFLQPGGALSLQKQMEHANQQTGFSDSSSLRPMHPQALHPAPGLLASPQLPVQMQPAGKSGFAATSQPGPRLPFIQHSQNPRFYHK

recombinant HDAC1 = recombinant HDAC1 (Homo sapiens, UniProt Q13547); test: Fluorogenic enzymatic assay, recombinant HDAC1; format: biochemical
Method in brief: (§1)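 Deacetylase activity of recombinant human class I HDAC isoforms was measured with a fluorogenic assay following previously published procedures. Inhibition is reported as log IC50, as the average ± s.e. of n=3.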

recombinant HDAC2 = recombinant HDAC2 (Homo sapiens, UniProt Q92769); test: Fluorogenic enzymatic assay, recombinant HDAC2; format: biochemical
Method in brief: as §1

HDAC3 [3] = biological target: T1, HDAC3; test: Fluorogenic enzymatic assay, recombinant HDAC3; format: biochemical
Method in brief: as §1
Target sequence in this assay (O15379 whole entry): as the sequence (O15379 whole entry) above
Target sequence in this assay (Q9Y618 395-489 partner limits assumed): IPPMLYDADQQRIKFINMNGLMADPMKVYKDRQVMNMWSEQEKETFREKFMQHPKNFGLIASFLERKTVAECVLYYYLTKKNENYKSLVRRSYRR

recombinant HDAC8 = biological target: T2, recombinant HDAC8 (Homo sapiens, UniProt Q9BY41); test: Fluorogenic enzymatic assay, recombinant HDAC8; format: biochemical
T2 sequence (Q9BY41 1-377): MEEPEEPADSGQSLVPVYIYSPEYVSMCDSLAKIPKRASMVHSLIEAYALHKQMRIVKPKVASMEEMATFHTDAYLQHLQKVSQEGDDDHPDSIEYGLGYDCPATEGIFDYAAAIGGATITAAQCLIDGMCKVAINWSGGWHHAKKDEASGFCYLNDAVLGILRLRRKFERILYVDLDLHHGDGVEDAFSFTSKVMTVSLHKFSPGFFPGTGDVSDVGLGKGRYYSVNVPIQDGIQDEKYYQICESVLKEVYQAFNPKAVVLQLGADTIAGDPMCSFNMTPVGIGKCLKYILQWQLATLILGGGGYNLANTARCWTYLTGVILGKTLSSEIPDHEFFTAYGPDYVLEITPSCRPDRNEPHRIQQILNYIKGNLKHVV
Method in brief: as §1

recombinant HDAC4 = recombinant HDAC4 (Homo sapiens, UniProt P56524); test: Fluorogenic enzymatic assay, recombinant HDAC4; format: biochemical
Chain of recombinant HDAC4 (P56524 whole entry): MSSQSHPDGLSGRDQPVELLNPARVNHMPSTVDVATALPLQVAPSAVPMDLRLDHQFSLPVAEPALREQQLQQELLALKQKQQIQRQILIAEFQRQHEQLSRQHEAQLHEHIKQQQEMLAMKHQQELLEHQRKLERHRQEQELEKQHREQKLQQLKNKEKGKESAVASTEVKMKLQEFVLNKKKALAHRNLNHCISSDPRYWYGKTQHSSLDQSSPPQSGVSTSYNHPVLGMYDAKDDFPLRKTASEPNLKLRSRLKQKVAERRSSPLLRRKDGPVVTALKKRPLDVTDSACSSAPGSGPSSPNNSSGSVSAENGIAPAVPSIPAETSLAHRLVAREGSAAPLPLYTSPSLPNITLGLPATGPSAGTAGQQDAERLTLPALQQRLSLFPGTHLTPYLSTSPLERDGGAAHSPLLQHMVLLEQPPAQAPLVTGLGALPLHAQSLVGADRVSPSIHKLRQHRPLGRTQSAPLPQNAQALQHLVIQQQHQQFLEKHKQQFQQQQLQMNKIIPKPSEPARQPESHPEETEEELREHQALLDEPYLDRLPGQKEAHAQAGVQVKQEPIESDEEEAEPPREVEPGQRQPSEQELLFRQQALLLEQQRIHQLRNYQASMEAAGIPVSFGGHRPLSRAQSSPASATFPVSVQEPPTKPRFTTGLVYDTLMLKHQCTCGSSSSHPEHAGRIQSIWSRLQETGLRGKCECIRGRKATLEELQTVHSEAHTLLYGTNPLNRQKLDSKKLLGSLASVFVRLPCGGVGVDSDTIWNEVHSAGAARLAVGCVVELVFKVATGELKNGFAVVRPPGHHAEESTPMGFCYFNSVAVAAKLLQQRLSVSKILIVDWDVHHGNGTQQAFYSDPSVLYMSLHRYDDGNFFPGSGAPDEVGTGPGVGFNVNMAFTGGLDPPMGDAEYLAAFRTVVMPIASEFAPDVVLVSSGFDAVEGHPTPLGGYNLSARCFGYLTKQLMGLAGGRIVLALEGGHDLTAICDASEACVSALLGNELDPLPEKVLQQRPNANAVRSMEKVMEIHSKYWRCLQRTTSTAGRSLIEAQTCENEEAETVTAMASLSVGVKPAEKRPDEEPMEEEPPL

[4] = system: recombinant class I and II HDACs; test: Photolabeling of recombinant proteins, gel based visualization; format: binding
class I and II HDACs [5] = biological target: T3, class I and II HDACs (Homo sapiens, UniProt O15379); format: cell-based; details: P<.0001
T3 sequence (O15379 whole entry): as the sequence (O15379 whole entry) above
Method in brief: (§2)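 Cells at 90% confluence were pretreated with SAHA (200 µM) or DMSO, then given photomate 10 µM for 40 min at 37 °C. They were cooled to 4 °C and irradiated at 366 nm (35 J/cm2). Lysate (1 mg) was clicked to azide-biotin (1.5× probe; TCEP, TBTA, CuSO4; 90 min rt), then enriched on streptavidin beads and in-gel digested. Proteins reduced ≥50% by SAHA were scored.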

class I and II HDACs [6] = format: cell-based, Human; details: seven breast cancer cell lines, photomate 10 µM
Method in brief: as §2

class I and II HDACs [7] = biological target: T3, class I and II HDACs; test: In situ photolabeling of MCF-7 cells, enrichment, Western blot and MS/MS; format: cell-based; details: MCF-7 cells and other luminal cell types
Method in brief: (§3)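 MCF-7 cells at 90% confluence were pretreated with SAHA (200 µM) or DMSO, then given 10 µM test compound for 40 min at 37 °C. Cells were cooled to 4 °C, irradiated at 366 nm (35 J/cm2) and lysed in HEPES pH 7.5 buffer. Lysate was click-conjugated to biotin azide (CuSO4/TBTA/TCEP, 90 min, rt), then streptavidin-enriched for Western blot or in-gel tryptic MS/MS. A hit was a protein reduced ≥50% by SAHA and absent in DMSO controls.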

class I and II HDACs [8] = test: as above; format: cell-based, Human; details: MCF-7 cells
Method in brief: as §3

TNBC cells = test: Efficacy in breast cancer cells; format: cell-based, Human; details: Figure S2B
[9] = MCF-7 cells stimulated with TNF-α, compared to TNF-α alone

Row | Compound | HDAC3 phosphorylation after inhibitor treatment (HDAC3 [1]) | photomate labeling (engagement) of HDAC3 after inhibitor treatment (HDAC3 [1]) | photomate labeling of HDAC3 after treatment (HDAC3 [2]; MCF-7 cells) | further results
1 | CCOc1nc(NC(=O)Cc2cc(OC)ccc2OC)cc(N)c1C#N [TCS 6o] | decreased | decreased |  | HDAC3 phosphorylation, JNK inhibitor pretreatment then TNF-α (HDAC3 [2]; [9]): decrease in HDAC3 labeling and phosphorylation; photomate labeling of HDAC3, JNK inhibitor pretreatment then TNF-α (HDAC3 [2]; [9]): decrease in HDAC3 labeling and phosphorylation
2 | O=C(c1ccc(Nc2nccc(-c3cc4ccccc4s3)n2)cc1)N1CCC(N2CCCC2)CC1 [IKK-16] |  | no change |  | 
3 | IGF-1: MAPK stimulating growth factor |  |  | had no effect | 
4 | CC/C(=C(\c1ccccc1)c1ccc(OCCN(C)C)cc1)c1ccccc1 [tamoxifen] |  |  | no increase | HDAC3 phosphorylation after treatment (HDAC3 [2]; MCF-7 cells): no increase
5 | EGF: MAPK stimulating growth factor |  |  | had no effect | 
6 | TNF-α |  |  | induces specific labeling of HDAC3 | 
7 | COc1ccc(CNC(=O)Nc2ncc([N+](=O)[O-])s2)cc1 [AR-A014418] | did not affect | did not affect |  | 
8 | Oc1c2ccccc2c2c3c(cccc13)N=N2 [SP600125] | complete loss of HDAC3 phosphorylation | abolished the labeling of HDAC3 |  | 
9 | C#CCN(CCCCCC(=O)NO)Cc1c(F)c(F)c(N=[N+]=[N-])c(F)c1F [photomate, 6-((4-Azido-2,3,5,6-tetrafluorobenzyl)(prop-2-yn-1-yl)amino)-N-hydroxyhexanamide] |  |  |  | IC50 (recombinant HDAC1): 417 nM; IC50 (recombinant HDAC2): 132 nM; IC50 (HDAC3 [3]): 109 nM; IC50 (recombinant HDAC8): 2270 nM; IC50 (recombinant HDAC4): 20100 nM; relative potency or affinity based on inhibition or labeling (isoform selectivity) ([4]; recombinant HDAC1, 2, 3, 8 and 4): nonselective for HDAC1, 2 and 3 but shows decreased potency and affinity with respect to HDAC8 and the class II HDAC4; HDAC3 enriched from TNBC cell lines in comparison to luminal subtypes (class I and II HDACs [5]): increased amounts of HDAC3 were enriched from TNBC cell lines; HDAC isoforms enriched across cell lines (class I and II HDACs [6]): ubiquitously targeted and enriched HDAC1, 2 and 9 from every cell line; engagement of HDAC3 in cells (class I and II HDACs [7]): could not be detected; HDAC targets identified by MS/MS and Western blot (class I and II HDACs [8]): HDAC1 and 2 were the only HDAC targets; efficacy in TNBC cells (TNBC cells): increased efficacy in TNBC cells
10 | O=c1cc(N2CCOCC2)oc2c(-c3ccccc3)cccc12 [LY294002] | Neither of the compounds induced any change | Neither of the compounds induced any change |  | 
11 | Oc1ccc(-c2nc(-c3ccncc3)c(-c3ccc(F)cc3)[nH]2)cc1 [SB202190] |  | increased labeling |  | 
12 | O=C(CCCCCCC(=O)Nc1ccccc1)NO [SAHA, suberoyl anilide hydroxamic acid] |  |  |  | photomate labeling of HDAC isoforms upon co-incubation with competitor ([4]; SAHA 200 µM, photomate 10 µM): Labeling of all HDAC isoforms was lost
13 | Brc1c(Br)c(Br)c2n[nH]nc2c1Br [TBB] | Neither of the compounds induced any change | Neither of the compounds induced any change |  | 
